Test [1] deals with T1, Histamine H3 receptor (Homo sapiens, UniProt Q9Y5N1). Nature of the test: Inverse agonist activity at human H3 receptor expressed in HEK293T cells assessed as inhibition of {35S]GTPgamma binding. It is filed as cell-based. The note with it: HEK-293T. The essentials: (§1)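 Basal [35S]GTPγS binding was measured in membranes from HEK cells expressing human H3 receptor, across a range of concentrations. EC50 and maximal inhibition relative to basal binding were derived.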

For a further test, the system named is Rattus norvegicus. Nature of the test: Inhibition of (R)-alpha-methylhistamine-induced water consumption in rat dispogenia model at 3 to 10 mg/kg, ip administered 30 mins prior (R)-alpha-methylhistamine challenge measured over 1 hr. It counts as functional, organism-based. An outline of the steps:
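Rat dipsogenia model: test article was given ip at 3 or 10 mg/kg 30 min before the H3 agonist (R)-α-methylhistamine. Water consumed during the 1 h after agonist dosing was recorded and compared with vehicle and agonist-alone groups (p < 0.05).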

Test [2] deals with T1, Histamine H3 receptor. Nature of the test: Inverse agonist activity at human H3 receptor expressed in HEK293T cells assessed as inhibition of {35S]GTPgamma binding relative to basal level. It counts as cell-based. The conditions noted are these: HEK-293T, concentration not given here. The essentials: as §1
Test [3] concerns the target 5-hydroxytryptamine receptor 6 (Homo sapiens, UniProt P50406). Nature of the test: Binding affinity to 5-HT6 receptor.
Test [4] has as its target Sodium-dependent dopamine transporter (Homo sapiens, UniProt Q01959). Nature of the test: Binding affinity to DAT.
The target in test [5] is T2, 5-hydroxytryptamine receptor 1A (Homo sapiens, UniProt P08908).
T2 sequence (P08908 whole entry): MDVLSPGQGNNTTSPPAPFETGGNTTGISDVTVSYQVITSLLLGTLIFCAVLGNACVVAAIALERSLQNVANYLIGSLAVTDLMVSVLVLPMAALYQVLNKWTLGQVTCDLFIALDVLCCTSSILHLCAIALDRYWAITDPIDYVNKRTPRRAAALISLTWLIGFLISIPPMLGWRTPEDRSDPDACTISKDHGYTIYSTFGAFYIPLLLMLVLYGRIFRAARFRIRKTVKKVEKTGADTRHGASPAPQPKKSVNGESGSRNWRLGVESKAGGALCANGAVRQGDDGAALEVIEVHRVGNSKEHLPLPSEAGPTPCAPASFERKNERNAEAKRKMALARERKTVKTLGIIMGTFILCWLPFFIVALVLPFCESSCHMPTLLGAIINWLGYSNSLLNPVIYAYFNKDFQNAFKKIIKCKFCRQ
Nature of the test: Binding affinity to 5-HT1A receptor.

A further test addresses Histamine H1 receptor (Homo sapiens, UniProt P35367). Nature of the test: Binding affinity to H1 receptor.
Test [6] concerns the target 5-hydroxytryptamine receptor 2B (Homo sapiens, UniProt P41595). Nature of the test: Binding affinity to 5-HT2B receptor.
The target of test [7] is T1, Histamine H3 receptor. Nature of the test: Displacement of [3H]-(R)-alpha-methylhistamine from human H3 receptor expressed in HEK293T cells after 120 mins by scintillation counting. It is filed as cell-based, HEK-293T. On the technique in general: Displacement assays read how much labelled ligand stays bound in the presence of the test substance.
The target of another test is Histamine H2 receptor (Homo sapiens, UniProt P25021). Nature of the test: Binding affinity to H2 receptor.
Sequence of Histamine H2 receptor (P25021 whole entry): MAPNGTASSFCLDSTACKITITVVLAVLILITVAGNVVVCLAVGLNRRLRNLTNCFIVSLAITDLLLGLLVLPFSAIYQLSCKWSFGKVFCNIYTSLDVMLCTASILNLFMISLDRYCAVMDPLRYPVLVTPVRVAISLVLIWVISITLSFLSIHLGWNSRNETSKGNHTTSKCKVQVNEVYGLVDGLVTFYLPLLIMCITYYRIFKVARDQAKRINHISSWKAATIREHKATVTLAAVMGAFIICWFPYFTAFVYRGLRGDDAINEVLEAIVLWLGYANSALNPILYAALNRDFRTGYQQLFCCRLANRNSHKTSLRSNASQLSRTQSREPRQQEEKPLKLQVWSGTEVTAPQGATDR
Test [8] concerns the target Voltage-gated inwardly rectifying potassium channel KCNH2 (Homo sapiens, UniProt Q12809). Nature of the test: Inhibition of human ERG by IonWorks assay. (In patch-clamp work, channel activity is measured electrically.)
In test [9] the target is Sodium-dependent serotonin transporter (Homo sapiens, UniProt P31645). Nature of the test: Binding affinity to 5-HT transporter.
Sequence of Sodium-dependent serotonin transporter (P31645 whole entry): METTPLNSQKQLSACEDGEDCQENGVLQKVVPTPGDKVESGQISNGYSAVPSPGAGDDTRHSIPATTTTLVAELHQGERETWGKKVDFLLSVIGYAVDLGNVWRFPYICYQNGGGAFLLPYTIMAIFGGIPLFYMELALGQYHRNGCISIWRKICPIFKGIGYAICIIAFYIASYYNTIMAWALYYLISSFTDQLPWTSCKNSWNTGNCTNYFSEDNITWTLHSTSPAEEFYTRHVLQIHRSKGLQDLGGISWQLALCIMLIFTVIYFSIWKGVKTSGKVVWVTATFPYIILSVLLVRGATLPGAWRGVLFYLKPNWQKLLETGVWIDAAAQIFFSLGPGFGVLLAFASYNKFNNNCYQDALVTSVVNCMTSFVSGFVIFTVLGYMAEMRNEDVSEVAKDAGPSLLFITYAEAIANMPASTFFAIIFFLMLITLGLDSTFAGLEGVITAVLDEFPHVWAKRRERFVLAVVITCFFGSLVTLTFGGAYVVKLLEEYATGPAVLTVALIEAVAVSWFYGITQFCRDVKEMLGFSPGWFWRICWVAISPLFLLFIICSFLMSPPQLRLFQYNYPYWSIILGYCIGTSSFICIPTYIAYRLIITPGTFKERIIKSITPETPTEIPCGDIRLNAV
Test [10] concerns the target T3, Alpha-2A adrenergic receptor (Homo sapiens, UniProt P08913).
T3 sequence (P08913 whole entry): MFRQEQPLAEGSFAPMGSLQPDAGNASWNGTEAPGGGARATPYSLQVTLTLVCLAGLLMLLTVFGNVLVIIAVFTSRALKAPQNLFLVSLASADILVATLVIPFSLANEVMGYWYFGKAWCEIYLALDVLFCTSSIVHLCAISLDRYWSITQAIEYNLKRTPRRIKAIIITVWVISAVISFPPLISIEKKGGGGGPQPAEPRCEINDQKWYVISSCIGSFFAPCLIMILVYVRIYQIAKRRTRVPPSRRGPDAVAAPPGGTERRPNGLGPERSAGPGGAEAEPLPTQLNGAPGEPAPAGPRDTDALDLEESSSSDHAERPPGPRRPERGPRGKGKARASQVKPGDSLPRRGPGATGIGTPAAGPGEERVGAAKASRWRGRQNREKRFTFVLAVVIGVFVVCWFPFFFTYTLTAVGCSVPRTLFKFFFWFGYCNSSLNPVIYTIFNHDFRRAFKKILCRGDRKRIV
Nature of the test: Binding affinity to alpha-2A receptor.

The target of a further test is D(2) dopamine receptor (Homo sapiens, UniProt P14416). Nature of the test: Binding affinity to D2 receptor.
Sequence of D(2) dopamine receptor (P14416 whole entry): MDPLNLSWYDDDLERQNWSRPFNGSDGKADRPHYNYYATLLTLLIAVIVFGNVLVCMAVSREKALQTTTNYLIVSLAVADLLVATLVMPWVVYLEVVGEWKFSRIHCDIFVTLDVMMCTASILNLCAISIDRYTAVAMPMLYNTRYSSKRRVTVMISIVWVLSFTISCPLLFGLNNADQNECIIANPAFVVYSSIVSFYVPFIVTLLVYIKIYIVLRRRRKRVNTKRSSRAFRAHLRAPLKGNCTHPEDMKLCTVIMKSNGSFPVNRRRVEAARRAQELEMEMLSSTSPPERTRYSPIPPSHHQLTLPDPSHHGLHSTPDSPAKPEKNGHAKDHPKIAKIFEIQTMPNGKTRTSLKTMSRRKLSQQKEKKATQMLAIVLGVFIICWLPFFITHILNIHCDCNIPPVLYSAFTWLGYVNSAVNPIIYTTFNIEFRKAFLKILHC

Activity calls are given as the source filed them. No cut-off for these calls is given here.

For orientation: inhibition means the drop in the measured response relative to a control, in per cent. As usually defined, the Ki is a measure of affinity in units of concentration, obtained from inhibition or displacement. A higher Ki goes with lower affinity. The IC50 is the concentration at which inhibition is half-maximal. A higher IC50 goes with a need for much substance.

T1 sequence (Q9Y5N1 whole entry): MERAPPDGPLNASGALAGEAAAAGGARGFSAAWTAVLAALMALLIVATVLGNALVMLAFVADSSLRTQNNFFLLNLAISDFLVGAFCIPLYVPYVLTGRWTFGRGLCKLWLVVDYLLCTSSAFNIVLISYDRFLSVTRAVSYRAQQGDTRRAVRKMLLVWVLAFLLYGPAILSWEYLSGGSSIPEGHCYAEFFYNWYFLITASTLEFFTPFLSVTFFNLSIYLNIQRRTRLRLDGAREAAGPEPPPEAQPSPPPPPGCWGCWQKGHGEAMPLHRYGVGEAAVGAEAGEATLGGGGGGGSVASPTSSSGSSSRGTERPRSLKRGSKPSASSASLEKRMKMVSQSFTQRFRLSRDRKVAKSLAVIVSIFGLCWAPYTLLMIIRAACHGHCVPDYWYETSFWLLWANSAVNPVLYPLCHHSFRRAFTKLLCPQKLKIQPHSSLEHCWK
Sequence of Sodium-dependent dopamine transporter (Q01959 whole entry): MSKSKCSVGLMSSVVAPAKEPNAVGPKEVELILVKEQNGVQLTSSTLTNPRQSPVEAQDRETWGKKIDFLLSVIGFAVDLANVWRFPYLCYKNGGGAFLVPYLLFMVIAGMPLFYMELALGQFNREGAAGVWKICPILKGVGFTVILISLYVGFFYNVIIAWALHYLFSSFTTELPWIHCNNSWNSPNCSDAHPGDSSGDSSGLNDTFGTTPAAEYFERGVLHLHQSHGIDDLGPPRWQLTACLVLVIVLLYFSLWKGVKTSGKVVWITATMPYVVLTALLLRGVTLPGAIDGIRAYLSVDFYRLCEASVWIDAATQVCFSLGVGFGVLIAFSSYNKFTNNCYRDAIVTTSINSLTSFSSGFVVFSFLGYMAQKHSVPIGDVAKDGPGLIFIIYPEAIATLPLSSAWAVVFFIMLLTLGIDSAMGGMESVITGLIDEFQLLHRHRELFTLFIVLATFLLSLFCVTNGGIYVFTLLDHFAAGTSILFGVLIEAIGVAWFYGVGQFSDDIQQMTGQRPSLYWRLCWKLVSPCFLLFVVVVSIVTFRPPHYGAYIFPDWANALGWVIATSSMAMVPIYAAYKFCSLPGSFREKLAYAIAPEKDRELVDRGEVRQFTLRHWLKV
Sequence of Histamine H1 receptor (P35367 whole entry): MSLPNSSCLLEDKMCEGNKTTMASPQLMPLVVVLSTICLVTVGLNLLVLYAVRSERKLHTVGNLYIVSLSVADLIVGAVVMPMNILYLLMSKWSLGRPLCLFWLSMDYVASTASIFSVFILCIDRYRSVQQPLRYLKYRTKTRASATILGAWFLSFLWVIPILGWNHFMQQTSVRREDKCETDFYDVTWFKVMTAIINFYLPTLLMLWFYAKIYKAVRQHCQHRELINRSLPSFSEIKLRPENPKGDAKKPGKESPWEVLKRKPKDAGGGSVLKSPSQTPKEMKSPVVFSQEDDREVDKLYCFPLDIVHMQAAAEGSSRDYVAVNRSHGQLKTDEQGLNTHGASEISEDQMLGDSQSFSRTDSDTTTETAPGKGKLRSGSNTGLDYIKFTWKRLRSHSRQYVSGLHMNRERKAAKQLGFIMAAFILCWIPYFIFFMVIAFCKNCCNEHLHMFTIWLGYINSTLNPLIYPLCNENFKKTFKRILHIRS
Sequence of Voltage-gated inwardly rectifying potassium channel KCNH2 (Q12809 whole entry): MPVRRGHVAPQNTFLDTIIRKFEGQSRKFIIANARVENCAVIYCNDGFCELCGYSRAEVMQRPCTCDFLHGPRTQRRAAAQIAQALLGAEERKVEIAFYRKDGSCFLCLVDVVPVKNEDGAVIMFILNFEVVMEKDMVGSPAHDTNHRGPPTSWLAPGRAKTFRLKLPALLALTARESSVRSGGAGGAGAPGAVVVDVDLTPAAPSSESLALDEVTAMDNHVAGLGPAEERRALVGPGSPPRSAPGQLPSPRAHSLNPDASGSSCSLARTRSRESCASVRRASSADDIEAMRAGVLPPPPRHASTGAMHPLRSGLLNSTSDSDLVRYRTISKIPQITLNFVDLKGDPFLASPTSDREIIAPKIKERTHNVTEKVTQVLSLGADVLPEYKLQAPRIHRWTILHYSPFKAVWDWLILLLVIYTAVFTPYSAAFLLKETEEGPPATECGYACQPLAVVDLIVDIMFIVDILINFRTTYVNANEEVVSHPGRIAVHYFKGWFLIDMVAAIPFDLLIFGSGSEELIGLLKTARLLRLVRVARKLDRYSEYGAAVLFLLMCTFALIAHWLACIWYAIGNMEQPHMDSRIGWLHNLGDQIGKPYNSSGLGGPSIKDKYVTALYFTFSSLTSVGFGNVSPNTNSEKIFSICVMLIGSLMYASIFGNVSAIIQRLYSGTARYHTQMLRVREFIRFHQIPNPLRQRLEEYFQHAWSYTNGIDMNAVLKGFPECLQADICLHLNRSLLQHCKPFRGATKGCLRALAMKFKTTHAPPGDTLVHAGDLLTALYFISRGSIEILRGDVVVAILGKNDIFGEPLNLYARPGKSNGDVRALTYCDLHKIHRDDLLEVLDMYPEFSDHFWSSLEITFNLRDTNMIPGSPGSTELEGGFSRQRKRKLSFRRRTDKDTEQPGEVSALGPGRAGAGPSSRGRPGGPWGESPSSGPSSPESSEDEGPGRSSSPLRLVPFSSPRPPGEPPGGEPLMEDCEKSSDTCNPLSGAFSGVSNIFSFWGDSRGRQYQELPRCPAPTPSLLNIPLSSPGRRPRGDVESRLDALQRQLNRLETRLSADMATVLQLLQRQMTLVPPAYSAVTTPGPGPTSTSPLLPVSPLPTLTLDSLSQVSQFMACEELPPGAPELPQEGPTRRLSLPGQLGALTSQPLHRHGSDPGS
Sequence of 5-hydroxytryptamine receptor 2B (P41595 whole entry): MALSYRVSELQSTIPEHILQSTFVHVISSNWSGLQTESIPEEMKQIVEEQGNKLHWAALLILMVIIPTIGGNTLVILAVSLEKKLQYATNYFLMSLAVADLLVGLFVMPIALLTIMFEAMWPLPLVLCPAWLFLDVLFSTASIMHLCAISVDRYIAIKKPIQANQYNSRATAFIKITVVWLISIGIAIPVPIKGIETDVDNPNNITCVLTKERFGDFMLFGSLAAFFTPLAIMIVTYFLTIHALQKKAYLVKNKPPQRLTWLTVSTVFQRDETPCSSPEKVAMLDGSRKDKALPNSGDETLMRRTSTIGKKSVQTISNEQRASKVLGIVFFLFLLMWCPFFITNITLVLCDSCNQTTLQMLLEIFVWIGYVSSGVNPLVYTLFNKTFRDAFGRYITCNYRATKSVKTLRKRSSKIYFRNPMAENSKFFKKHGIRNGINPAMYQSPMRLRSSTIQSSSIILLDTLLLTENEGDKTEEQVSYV

For `CN(C)C(=O)c1ccc(-c2ccc3c(c2)CCN(CCN2CCCC2)C3=O)cc1`, on Histamine H3 receptor [1], the Activity result was “Dose-dependent effect”. Also, the inhibition entry in the test on Rattus norvegicus was “Active”. In addition, the inhibition on Histamine H3 receptor [2] was 65%.

On to `O=C(NC1CCCC1)c1ccc(-c2ccc3c(c2)CCN(CCN2CCCC2)C3=O)cc1`, for which the Ki was above 10 µM in [3]; above 10 µM in test [4]; 8.72 µM in test [5]; 9.62 µM at Histamine H1 receptor; above 10 µM in test [6]; 0.0019 µM at Histamine H3 receptor [7]. Further, the Ki at Histamine H2 receptor was above 10 µM; in test [9], 0.17 µM; in test [10], above 3 µM; at D(2) dopamine receptor, above 10 µM. The compound further returned an IC50 in [8] of 8.2 µM.

As to `CCNC(=O)c1ccc(-c2ccc3c(c2)CCN(CCN2CCC[C@H]2C)C3=O)cc1`, the Ki is above 10 µM in test [3]; above 10 µM in [4]; 10.1 µM in test [5]; 7.23 µM at Histamine H1 receptor; above 10 µM in [6]; 0.001 µM at Histamine H3 receptor [7]. Further, the Ki at Histamine H2 receptor is above 10 µM; in test [9], 0.3 µM; in test [10], above 3 µM; on D(2) dopamine receptor it was above 10 µM. Further, the IC50 in test [8] was found to be 7.4 µM.

Source of the values: ChEMBL document CHEMBL2029265, “2-(Pyrrolidin-1-yl)ethyl-3,4-dihydroisoquinolin-1(2H)-one derivatives as potent and selective histamine-3 receptor antagonists” (J Med Chem, 2012).
